Laboratory results reported in PMC4603714 (Drug Design, Development and Therapy, 2015).
Like-named read-outs stand apart in the source and are kept apart here.

What was measured:
[1] = system: HDAC (HeLa cell nuclear extract); test: In vitro HDAC inhibition fluorescence assay; type: biochemical, human; details: read-out: HeLa cell nuclear extract IC50, substrate Boc-Lys(acetyl)-AMC, mean of three experiments
Outline: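 HeLa nuclear extract preincubated with test compound at several concentrations, 10 min at 37°C. Boc-Lys(acetyl)-AMC then added and incubated 30 min at 37°C. Reaction stopped with developer containing trypsin and trichostatin A. Fluorescence read 20 min later (ex 390/em 460 nm). Inhibition calculated relative to control wells. IC50 obtained by regression of concentration against inhibition ratio.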

[2] = system: U937 cells; test: In vitro antiproliferative assay; type: cell-based; details: Homo sapiens, U-937, 48 h, read-out: U937 IC50
Outline: (§1)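 Cells kept in RPMI-1640 with 10% FBS at 37°C, 5% CO2. Passaged into plates the day before dosing and grown at least 4 h before test compound was added. Exposure was 48 h, then 0.5% MTT for 4 h. Formazan was dissolved in DMSO for 15 min and absorbance read at 570 nm. Inhibition was taken relative to control wells, and IC50 was obtained by regression of concentration versus inhibition ratio.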

[3] = system: U937 xenograft; test: In vivo antitumor assay in U937 xenograft model; parameters: species or system male athymic nude mice (BALB/c-nu)
Outline: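 U937 cells were injected subcutaneously into the right flank of male BALB/c-nu mice aged 5–6 weeks. After about 10 days, at roughly 100 mm3, mice were randomized six per group. Dosing was oral, 100 mg/kg daily for 12 days, with controls given an equal volume of PBS. Calipers were used every 3 days, V = ab2/2, and RTV = Vt/V0. Body weight was tracked. Tumors were weighed and organs inspected at necropsy. Analysis used a two-tailed t-test, P<0.05.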

[4] = system: HCT116 cells; test: In vitro antiproliferative assay; type: cell-based; details: Homo sapiens, HCT-116, 48 h, read-out: HCT116 IC50
Outline: as §1

[5] = system: HeLa cells; test: In vitro antiproliferative assay; type: cell-based; details: Homo sapiens, 48 h, read-out: HeLa IC50
Outline: as §1

[6] = system: H7402 cells; test: In vitro antiproliferative assay; type: cell-based; details: Homo sapiens, H7402, 48 h, read-out: H7402 IC50
Outline: as §1

[7] = system: U266 cells; test: In vitro antiproliferative assay; type: cell-based; details: Homo sapiens, U-266, 48 h, read-out: U266 IC50
Outline: as §1

[8] = system: KG-1 cells; test: In vitro antiproliferative assay; type: cell-based; details: Homo sapiens, KG-1, 48 h, read-out: KG-1 IC50
Outline: as §1

[9] = system: HDAC (HeLa cell nuclear extract); details: read-out: HeLa cell nuclear extract IC50; HDAC inhibition; ref Zhang et al.[8]; cited from earlier work
[10] = U937 xenograft mice, 100 mg/kg once a day orally for 12 days

Row | Compound | IC50 [1] | IC50 [2] | also measured
1 | O=C(Nc1cccc(Cl)c1)N[C@H](C(=O)Nc1ccc(C(=O)NO)cc1)c1ccccc1 [Compound 7b, (S)-4-(2-(3-(3-Chlorophenyl)ureido)-2-phenylacetamido)-N-hydroxybenzamide] | 0.0126 µM | 2.9 µM | –
2 | O=C(Nc1ccc(Cl)cc1Cl)N[C@H](C(=O)Nc1ccc(C(=O)NO)cc1)c1ccccc1 [Compound 7h, (S)-4-(2-(3-(2,4-Dichlorophenyl)ureido)-2-phenylacetamido)-N-hydroxybenzamide] | 0.0012 µM | 5.1 µM | –
3 | COc1cccc(CN[C@H](C(=O)Nc2ccc(C(=O)NO)cc2)c2ccccc2)c1 [Compound 9d, (S)-N-Hydroxy-4-(2-((3-methoxybenzyl)amino)-2-phenylacetamido)benzamide] | 0.07 µM | 0.53 µM | Relative increment ratio (T/C) ([3]; U937 xenograft in nude mice, 100 mg/kg once a day orally for 12 days): 43%; Body weight loss [3, 10]: no significant body weight loss; Toxic signs in macroscopic analysis of liver and spleen [3, 10]: no evident toxic signs; Oral antitumor activity ([3]; U937 xenograft, 100 mg/kg po, tumor growth curve and final tumor tissue size): comparable with SAHA; IC50 [4]: 1.3 µM; IC50 [5]: 5.4 µM; IC50 [6]: 3.5 µM; IC50 [7]: 0.98 µM; IC50 [8]: 0.9 µM
4 | Cc1ccccc1NC(=O)N[C@H](C(=O)Nc1ccc(C(=O)NO)cc1)c1ccccc1 [Compound 7f, (S)-N-Hydroxy-4-(2-phenyl-2-(3-(o-tolyl)ureido)acetamido)benzamide] | 0.0063 µM | – | –
5 | Cc1ccccc1NC(=O)N[C@H](C(=O)Nc1ccc(/C=C/C(=O)NO)cc1)c1ccccc1 [Compound 16d, (S, E)-N-Hydroxy-3-(4-(2-phenyl-2-(3-(o-tolyl)ureido)acetamido)phenyl)acrylamide] | 0.811 µM | – | –
6 | O=C(/C=C/c1ccc(NC(=O)[C@@H](NC(=O)Nc2ccccc2Br)c2ccccc2)cc1)NO [Compound 16c, (S, E)-3-(4-(2-(3-(2-Bromophenyl)ureido)-2-phenylacetamido)phenyl)-N-hydroxyacrylamide] | 0.0917 µM | – | –
7 | O=C(Nc1cccc2ccccc12)N[C@H](C(=O)Nc1ccc(C(=O)NO)cc1)c1ccccc1 [Compound 7k, (S)-N-Hydroxy-4-(2-(3-(naphthalen-1-yl)ureido)-2-phenylacetamido)benzamide] | 0.124 µM | – | –
8 | Cc1ccc(NC(=O)N[C@H](C(=O)Nc2ccc(C(=O)NO)cc2)c2ccccc2)cc1 [Compound 7g, (S)-N-Hydroxy-4-(2-phenyl-2-(3-(p-tolyl)ureido)acetamido)benzamide] | 0.0027 µM | 3.1 µM | –
9 | O=C(NO)c1ccc(NC(=O)[C@@H](NC(=O)c2cnccn2)c2ccccc2)cc1 [Compound 8e, (S)-N-(2-((4-(Hydroxycarbamoyl)phenyl)amino)-2-oxo-1-phenylethyl)pyrazine-2-carboxamide] | 0.353 µM | – | –
10 | O=C(CCCCCCC(=O)Nc1ccccc1)NO [SAHA, suberoylanilide hydroxamic acid] | – | – | IC50 [9]: 0.146 µM
11 | O=C(NO)c1ccc(NC(=O)[C@@H](NC(=O)c2ccc3cc[nH]c3c2)c2ccccc2)cc1 [Compound 8c, (S)-N-(2-((4-(Hydroxycarbamoyl)phenyl)amino)-2-oxo-1-phenylethyl)-1H-indole-6-carboxamide] | 0.107 µM | 9.8 µM | –
12 | O=C(Nc1ccccc1Cl)N[C@H](C(=O)Nc1ccc(C(=O)NO)cc1)c1ccccc1 [Compound 7c, (S)-4-(2-(3-(2-Chlorophenyl)ureido)-2-phenylacetamido)-N-hydroxybenzamide] | 0.0023 µM | 4.4 µM | –
13 | O=C(/C=C/c1ccc(NC(=O)[C@@H](NC(=O)Nc2ccccc2Cl)c2ccccc2)cc1)NO [Compound 16a, (S, E)-3-(4-(2-(3-(2-Chlorophenyl)ureido)-2-phenylacetamido)phenyl)-N-hydroxyacrylamide] | 0.128 µM | – | –
14 | COc1ccccc1CN[C@H](C(=O)Nc1ccc(C(=O)NO)cc1)c1ccccc1 [Compound 9a, (S)-N-Hydroxy-4-(2-((2-methoxybenzyl)amino)-2-phenylacetamido)benzamide] | 0.105 µM | 0.75 µM | IC50 [4]: 1.4 µM; IC50 [5]: 8 µM; IC50 [6]: 4.1 µM; IC50 [7]: 1.5 µM; IC50 [8]: 1.1 µM
15 | COc1cccc(NC(=O)N[C@H](C(=O)Nc2ccc(C(=O)NO)cc2)c2ccccc2)c1 [Compound 7a, (S)-N-Hydroxy-4-(2-(3-(3-methoxyphenyl)ureido)-2-phenylacetamido)benzamide] | 0.0133 µM | 6.1 µM | –
16 | O=C(NO)c1ccc(NC(=O)[C@@H](NCc2ccccc2Cl)c2ccccc2)cc1 [Compound 9b, (S)-4-(2-((2-Chlorobenzyl)amino)-2-phenylacetamido)-N-hydroxybenzamide] | 0.0561 µM | 1.1 µM | IC50 [4]: 5.5 µM; IC50 [5]: 6 µM; IC50 [6]: 4.2 µM; IC50 [7]: 2.4 µM; IC50 [8]: 3.4 µM
17 | Cc1cc(C)cc(NC(=O)N[C@H](C(=O)Nc2ccc(C(=O)NO)cc2)c2ccccc2)c1 [Compound 7i, (S)-4-(2-(3-(3,5-Dimethylphenyl)ureido)-2-phenylacetamido)-N-hydroxybenzamide] | 0.015 µM | 5.7 µM | –
18 | O=C(NO)c1ccc(NC(=O)[C@@H](NC(=O)c2cc3ccccc3[nH]2)c2ccccc2)cc1 [Compound 8d, (S)-N-(2-((4-(Hydroxycarbamoyl)phenyl)amino)-2-oxo-1-phenylethyl)-1H-indole-2-carboxamide] | 0.053 µM | 8.9 µM | –
19 | CCc1cccc(CC)c1NC(=O)N[C@H](C(=O)Nc1ccc(C(=O)NO)cc1)c1ccccc1 [Compound 7j, (S)-4-(2-(3-(2,6-Diethylphenyl)ureido)-2-phenylacetamido)-N-hydroxybenzamide] | 0.178 µM | – | –
20 | O=C(NO)c1ccc(NC(=O)[C@@H](NC(=O)c2ccc3ncccc3c2)c2ccccc2)cc1 [Compound 8a, (S)-N-(2-((4-(Hydroxycarbamoyl)phenyl)amino)-2-oxo-1-phenylethyl)quinoline-6-carboxamide] | 0.168 µM | 10.5 µM | –
21 | O=C(Nc1ccccc1F)N[C@H](C(=O)Nc1ccc(C(=O)NO)cc1)c1ccccc1 [Compound 7d, (S)-4-(2-(3-(2-Fluorophenyl)ureido)-2-phenylacetamido)-N-hydroxybenzamide] | 0.0761 µM | – | –
22 | O=C(NO)c1ccc(NC(=O)[C@@H](NCc2ccccc2Br)c2ccccc2)cc1 [Compound 9c, (S)-4-(2-((2-Bromobenzyl)amino)-2-phenylacetamido)-N-hydroxybenzamide] | 0.0128 µM | 0.84 µM | IC50 [4]: 2.3 µM; IC50 [5]: 15 µM; IC50 [6]: 7.1 µM; IC50 [7]: 2.1 µM; IC50 [8]: 1.5 µM
23 | O=C(NO)c1ccc(NC(=O)[C@@H](NCc2ccc(O)cc2)c2ccccc2)cc1 [Compound 9f, (S)-N-Hydroxy-4-(2-((4-hydroxybenzyl)amino)-2-phenylacetamido)benzamide] | 0.0503 µM | 0.98 µM | IC50 [4]: 3 µM; IC50 [5]: 6.8 µM; IC50 [6]: 12.4 µM; IC50 [7]: 3.3 µM; IC50 [8]: 2.5 µM
24 | COc1cc(CN[C@H](C(=O)Nc2ccc(C(=O)NO)cc2)c2ccccc2)ccc1O [Compound 9g, (S)-N-Hydroxy-4-(2-((4-hydroxy-3-methoxybenzyl)amino)-2-phenylacetamido)benzamide] | 0.072 µM | 2 µM | IC50 [4]: 6.2 µM; IC50 [5]: 0.2 µM; IC50 [6]: 0.2 µM; IC50 [7]: 4.3 µM; IC50 [8]: 5.6 µM
25 | O=C(NO)c1ccc(NC(=O)[C@@H](NC(=O)c2ccc3nccnc3c2)c2ccccc2)cc1 [Compound 8b, (S)-N-(2-((4-(Hydroxycarbamoyl)phenyl)amino)-2-oxo-1-phenylethyl)quinoxaline-6-carboxamide] | 0.163 µM | 10.5 µM | –
26 | O=C(Nc1ccccc1Br)N[C@H](C(=O)Nc1ccc(C(=O)NO)cc1)c1ccccc1 [Compound 7e, (S)-4-(2-(3-(2-Bromophenyl)ureido)-2-phenylacetamido)-N-hydroxybenzamide] | 0.0041 µM | 2 µM | –
27 | O=C(NO)c1ccc(NC(=O)[C@@H](NCc2ccc(Cl)cc2)c2ccccc2)cc1 [Compound 9e, (S)-4-(2-((4-Chlorobenzyl)amino)-2-phenylacetamido)-N-hydroxybenzamide] | 0.0138 µM | 0.95 µM | IC50 [4]: 3 µM; IC50 [5]: 15.6 µM; IC50 [6]: 9.6 µM; IC50 [7]: 3 µM; IC50 [8]: 2 µM
28 | O=C(/C=C/c1ccc(NC(=O)[C@@H](NC(=O)Nc2ccccc2F)c2ccccc2)cc1)NO [Compound 16b, (S, E)-3-(4-(2-(3-(2-Fluorophenyl)ureido)-2-phenylacetamido)phenyl)-N-hydroxyacrylamide] | 0.215 µM | – | –
